Data: ChEMBL document CHEMBL4270599, “Synthesis of a 3'-C-ethynyl-β-d-ribofuranose purine nucleoside library: Discovery of C7-deazapurine analogs as potent antiproliferative nucleosides” (Eur J Med Chem, 2018)

Legend:
NCI-H23 [1] = test: Cytotoxicity against human NCI-H23 cells after 48 hrs by SRB assay; assay type: functional; conditions: NCI-H23, 48 h; for GI50: read-out: GI50; for TGI: read-out: TGI
SNB-19 = test: Cytotoxicity against human SNB19 cells after 48 hrs by SRB assay; assay type: functional; conditions: SNB-19, 48 h; for GI50: read-out: GI50; for CC50: read-out: LC50 (the source's name); for TGI: read-out: TGI
UACC-62 = test: Cytotoxicity against human UACC62 cells after 48 hrs by SRB assay; assay type: functional; conditions: UACC-62, 48 h; for GI50: read-out: GI50; for CC50: read-out: LC50 (the source's name); for TGI: read-out: TGI
OVCAR-4 = test: Cytotoxicity against human OVCAR4 cells after 48 hrs by SRB assay; assay type: functional; conditions: OVCAR-4, 48 h; for GI50: read-out: GI50
UO-31 = test: Cytotoxicity against human UO31 cells after 48 hrs by SRB assay; assay type: functional; conditions: UO-31, 48 h; for GI50: read-out: GI50; for TGI: read-out: TGI
PC-3 [2] = test: Cytotoxicity against human PC3 cells after 48 hrs by SRB assay; assay type: functional; conditions: PC-3, 48 h; for GI50: read-out: GI50; for TGI: read-out: TGI
HT-29 [3] = test: Growth inhibition of human HT-29 cells assessed as cell growth at 10^-8 M incubated for 48 hrs by sulforhodamine B assay relative to control; assay type: functional; conditions: HT-29, 48 h, read-out: Activity
KM12 = test: Growth inhibition of human KM12 cells assessed as cell growth at 10^-8 M incubated for 48 hrs by sulforhodamine B assay relative to control; assay type: functional; conditions: KM12, 48 h, read-out: Activity
NCI/ADR-RES = test: Growth inhibition of human NCI/ADR-RES cells assessed as cell growth at 10^-8 M incubated for 48 hrs by sulforhodamine B assay relative to control; assay type: functional; conditions: read-out: Activity
A498 = test: Growth inhibition of human A498 cells assessed as cell growth at 10^-8 M incubated for 48 hrs by sulforhodamine B assay relative to control; assay type: functional; conditions: A498, 48 h, read-out: Activity
T47D = test: Growth inhibition of human T47D cells assessed as cell growth at 10^-8 M incubated for 48 hrs by sulforhodamine B assay relative to control; assay type: functional; conditions: read-out: Activity
A549 [4] = test: Growth inhibition of human A549/ATCC cells assessed as cell growth at 10^-7 M incubated for 48 hrs by sulforhodamine B assay relative to control; assay type: functional; conditions: A549, 48 h, read-out: Activity
SF-295 = test: Growth inhibition of human SF295 cells assessed as cell growth at 10^-7 M incubated for 48 hrs by sulforhodamine B assay relative to control; assay type: functional; conditions: SF-295, 48 h, read-out: Activity
OVCAR-8 = test: Growth inhibition of human OVCAR8 cells assessed as cell growth at 10^-7 M incubated for 48 hrs by sulforhodamine B assay relative to control; assay type: functional; conditions: OVCAR-8, 48 h, read-out: Activity
786-0 = test: Growth inhibition of human 786-0 cells assessed as cell growth at 10^-7 M incubated for 48 hrs by sulforhodamine B assay relative to control; assay type: functional; conditions: 786-0, 48 h, read-out: Activity
DU-145 = test: Growth inhibition of human DU145 cells assessed as cell growth at 10^-7 M incubated for 48 hrs by sulforhodamine B assay relative to control; assay type: functional; conditions: DU-145, 48 h, read-out: Activity
HCT-116 = test: Growth inhibition of human HCT116 cells assessed as cell growth at 10^-6 M incubated for 48 hrs by sulforhodamine B assay relative to control; assay type: functional; conditions: HCT-116, 48 h, read-out: Activity
HT-29 [5] = test: Growth inhibition of human HT-29 cells assessed as cell growth at 10^-6 M incubated for 48 hrs by sulforhodamine B assay relative to control; assay type: functional; conditions: HT-29, 48 h, read-out: Activity
TK-10 [6] = test: Growth inhibition of human TK10 cells assessed as cell growth at 10^-6 M incubated for 48 hrs by sulforhodamine B assay relative to control; assay type: functional; conditions: TK-10, 48 h, read-out: Activity
PC-3 [7] = test: Growth inhibition of human PC3 cells assessed as cell growth at 10^-6 M incubated for 48 hrs by sulforhodamine B assay relative to control; assay type: functional; conditions: PC-3, 48 h, read-out: Activity
Hs-578T = test: Growth inhibition of human Hs 578T cells assessed as cell growth at 10^-6 M incubated for 48 hrs by sulforhodamine B assay relative to control; assay type: functional; conditions: read-out: Activity
NCI-H23 [8] = test: Growth inhibition of human NCI-H23 cells assessed as cell growth at 10^-5 M incubated for 48 hrs by sulforhodamine B assay relative to control; assay type: functional; conditions: NCI-H23, 48 h, read-out: Activity
SW-620 = test: Growth inhibition of human SW620 cells assessed as cell growth at 10^-5 M incubated for 48 hrs by sulforhodamine B assay relative to control; assay type: functional; conditions: SW-620, 48 h, read-out: Activity
U-251 [9] = test: Growth inhibition of human U251 cells assessed as cell growth at 10^-5 M incubated for 48 hrs by sulforhodamine B assay relative to control; assay type: functional; conditions: U-251, 48 h, read-out: Activity
NCI-H226 = test: Growth inhibition of human NCI-H226 cells assessed as cell growth at 10^-4 M incubated for 48 hrs by sulforhodamine B assay relative to control; assay type: functional; conditions: NCI-H226, 48 h, read-out: Activity
SN12C = test: Growth inhibition of human SN12C cells assessed as cell growth at 10^-4 M incubated for 48 hrs by sulforhodamine B assay relative to control; assay type: functional; conditions: read-out: Activity
HMEC-1 = test: Antiproliferative activity against HMEC1 cells after 4 days by Coulter counter method; assay type: cell-based; conditions: Homo sapiens, HMEC-1, 96 h
Outline: (§1)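 Primary HUVEC, primary HMVEC-d and the HMEC-1 line seeded at 20,000 cells/well in gelatin-coated plates in EC growth medium (EGM2). After overnight incubation, 5-fold compound dilutions added. Cells proliferated four days with compound, then trypsinized and counted by Coulter counter to derive IC₅₀.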

[10] = Antiproliferative activity against HMVEC-d cells after 4 days by Coulter counter method; assay type: cell-based; conditions: Homo sapiens, 96 h; outline: as §1
A549 [11] = test: Growth inhibition of human A549/ATCC cells assessed as cell growth at 10^-4 M incubated for 48 hrs by sulforhodamine B assay relative to control; assay type: functional; conditions: A549, 48 h, read-out: Activity
Malme-3M = test: Growth inhibition of human MALME-3M cells assessed as cell growth at 10^-5 M incubated for 48 hrs by sulforhodamine B assay relative to control; assay type: functional; conditions: read-out: Activity
BT-549 = test: Growth inhibition of human BT549 cells assessed as cell growth at 10^-5 M incubated for 48 hrs by sulforhodamine B assay relative to control; assay type: functional; conditions: BT-549, 48 h, read-out: Activity
U-251 [12] = test: Growth inhibition of human U251 cells assessed as cell growth at 10^-4 M incubated for 48 hrs by sulforhodamine B assay relative to control; assay type: functional; conditions: U-251, 48 h, read-out: Activity
TK-10 [13] = test: Growth inhibition of human TK10 cells assessed as cell growth at 10^-4 M incubated for 48 hrs by sulforhodamine B assay relative to control; assay type: functional; conditions: TK-10, 48 h, read-out: Activity
[14] = read-out: LC50 (the source's name)
[15] = read-out: pLC50 (the source's name) (converted)

Work on C#C[C@@]1(O)[C@@H](CO)O[C@@H](n2cc(I)c3c(N)ncnc32)[C@@H]1O yielded a GI50 (NCI-H23 [1]) of 0.271 to 0.395 µM, a CC50 (NCI-H23 [1]; [14]) of over 100 µM and a TGI (NCI-H23 [1]) of 4.31 to 9.72 µM. It also gave a GI50 (SNB-19) of 0.0535 to 0.185 µM, a CC50 (SNB-19) of over 100 µM and a TGI (SNB-19) of 25 to 100 µM. For the same molecule, the GI50 (UACC-62) was 0.573 to 0.659 µM, the CC50 (UACC-62) was 6.63 to 24.5 µM and the TGI (UACC-62) was 2.38 to 3.23 µM. For the same molecule, the GI50 (OVCAR-4) was 0.563 to 1.16 µM, the TGI (OVCAR-4; read-out: TGI) was over 100 µM and the CC50 (OVCAR-4; [15]) was over 100 µM. It also gave a TGI (OVCAR-4; read-out: pTGI (converted)) of over 100 µM, a GI50 (UO-31) of 0.0791 to 0.103 µM and a CC50 (UO-31; [14]) of over 100 µM. The TGI (UO-31) was 3.07 to 3.3 µM, the GI50 (PC-3 [2]) was 0.0663 to 0.0861 µM and the CC50 (PC-3 [2]; [14]) was over 100 µM. The TGI (PC-3 [2]) was 14.5 to 100 µM, the growth at 0.01 µM (HT-29 [3]) was 56 to 73% and the growth at 0.01 µM (KM12) was 94 to 97%. For the same molecule, the growth at 0.01 µM (NCI/ADR-RES) was 86 to 88%, the growth at 0.01 µM (A498) was 88 to 102% and the growth at 0.01 µM (T47D) was 13 to 44%. The growth at 0.1 µM (A549 [4]) was 69 to 80%, the growth at 0.1 µM (SF-295) was 63 to 76% and the growth at 0.1 µM (OVCAR-8) was 32 to 35%. The growth at 0.1 µM (786-0) was 72 to 79%, the growth at 0.1 µM (DU-145) was 50 to 57% and the growth at 1 µM (HCT-116) was 5 to 6%. For the same molecule, the growth at 1 µM (HT-29 [5]) was 9 to 13%, the growth at 1 µM (TK-10 [6]) was 34 to 39% and the growth at 1 µM (PC-3 [7]) was 13 to 14%. The growth at 1 µM (Hs-578T) was 38 to 53%, the growth at 10 µM (NCI-H23 [8]) was -16% and the growth at 10 µM (SW-620) was 4%. For the same molecule, the growth at 10 µM (U-251 [9]) was 4%, the growth at 100 µM (NCI-H226) was 4 to 16% and the growth at 100 µM (SN12C) was 6%. The IC50 (HMEC-1) was 0.018 µM, the IC50 [10] was under 0.00128 µM and the growth at 100 µM (A549 [11]) was 4 to 8%.
For C#C[C@@]1(O)[C@@H](CO)O[C@@H](n2cc(Br)c3c(N)ncnc32)[C@@H]1O, the GI50 (NCI-H23 [1]) was 0.162 to 0.225 µM, the TGI (NCI-H23 [1]) was 1.93 to 4.21 µM and the CC50 (NCI-H23 [1]; [15]) was over 100 µM. For the same molecule, the GI50 (SNB-19) was 0.0174 to 0.211 µM, the CC50 (SNB-19) was over 100 µM and the TGI (SNB-19) was 0.777 to 100 µM. For the same molecule, the GI50 (UACC-62) was 0.151 to 0.349 µM, the CC50 (UACC-62) was 60 to 74.9 µM and the TGI (UACC-62) was 11.8 to 12.9 µM. For the same molecule, the GI50 (OVCAR-4) was 0.296 to 0.452 µM, the CC50 (OVCAR-4; [14]) was over 100 µM and the TGI (OVCAR-4; read-out: TGI) was over 100 µM. The TGI (OVCAR-4; read-out: pTGI (converted)) was over 100 µM, the GI50 (UO-31) was 0.115 to 0.13 µM and the TGI (UO-31) was 0.315 to 1.5 µM. It also gave a CC50 (UO-31; [15]) of over 100 µM, a GI50 (PC-3 [2]) of 0.0477 to 0.167 µM and a TGI (PC-3 [2]) of 8.7 to 100 µM. The CC50 (PC-3 [2]; [15]) was over 100 µM, the growth at 0.01 µM (HT-29 [3]) was 78 to 94% and the growth at 0.01 µM (KM12) was 91 to 95%. For the same molecule, the growth at 0.01 µM (NCI/ADR-RES) was 80 to 90%, the growth at 0.01 µM (A498) was 95 to 97% and the growth at 0.01 µM (T47D) was 64 to 81%. It also gave a growth at 0.1 µM (A549 [4]) of 48 to 80%, a growth at 0.1 µM (SF-295) of 60 to 78% and a growth at 0.1 µM (OVCAR-8) of 28 to 43%. The growth at 0.1 µM (786-0) was 69 to 88%, the growth at 0.1 µM (DU-145) was 38 to 58% and the growth at 1 µM (HCT-116) was 2 to 3%. For the same molecule, the growth at 1 µM (HT-29 [5]) was 5 to 8%, the growth at 1 µM (TK-10 [6]) was 17 to 27% and the growth at 1 µM (PC-3 [7]) was 8 to 12%. For the same molecule, the growth at 1 µM (Hs-578T) was 6 to 57%, the growth at 10 µM (SW-620) was 4 to 5% and the growth at 10 µM (Malme-3M) was 5 to 10%. It also gave a growth at 10 µM (BT-549) of -44%, a growth at 100 µM (NCI-H226) of 23% and a growth at 100 µM (U-251 [12]) of 4%. The growth at 100 µM (SN12C) was 1 to 5%, the growth at 100 µM (TK-10 [13]) was 7% and the IC50 (HMEC-1) was 0.0045 µM. The IC50 [10] was 0.0019 µM and the growth at 100 µM (A549 [11]) was 9 to 12%.
